Measured values: ChEMBL document CHEMBL4673223, “Synthesis, Biological, and Structural Explorations of New Zwitterionic Derivatives of 14- O-Methyloxymorphone, as Potent μ/δ Opioid Agonists and Peripherally Selective Antinociceptives” (J Med Chem, 2019)
Calls of active or inactive are those of the source. No cut-off for these calls is given here.

Key:
[1] = target: Delta-type opioid receptor (Homo sapiens) (UniProt P41143); experiment: Displacement of [3H]diprenorphine from human DOR expressed in CHO cell membranes incubated for 60 mins liquid scintillation counting assay; conditions: Cell membrane, filed as agonist
Outline: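 Membranes from CHO cells expressing human DOR (15–20 μg) in 50 mM Tris-HCl, pH 7.4, were incubated with 0.2 nM [3H]diprenorphine and varied test concentrations for 60 min at 25 °C. Nonspecific binding was set with 1–10 μM unlabeled diprenorphine. Samples were GF/C filtered and scintillation counted.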

Rattus norvegicus = organism: Rattus norvegicus; experiment: Selectivity index, ratio of Ki for displacement of [3H][Ile5,6]deltorphin II from delta opioid receptor in rat brain membranes to Ki for displacement of [3H]DAMGO from mu opioid receptor in rat brain membranes; type: cell membranes
Outline: (§1)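 Rat brain membranes (cerebella removed; 0.3–0.5 mg protein) in 50 mM Tris-HCl, pH 7.4, were incubated 45 min at 35 °C with 1 nM [3H]DAMGO (MOR) or 0.5 nM [3H][Ile5,6]deltorphin II (DOR) plus varied test concentrations. Nonspecific binding was set with 10 μM naloxone. Samples were GF/C filtered, washed and scintillation counted. Ki was obtained by Cheng–Prusoff; duplicates, 3–4 experiments.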

[2] = Selectivity index, ratio of Ki for displacement of [3H]U69,593 from kappa opioid receptor in guinea-pig brain membranes to Ki for displacement of [3H]DAMGO from mu opioid receptor in rat brain membranes; type: cell membranes
Outline: (§2)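 Guinea-pig brain membranes (0.3–0.5 mg protein) in 50 mM Tris-HCl, pH 7.4, were incubated with 1 nM [3H]U69,593 for 30 min at 30 °C, with 10 μM naloxone defining nonspecific binding. MOR was measured on rat brain membranes with 1 nM [3H]DAMGO for 45 min at 35 °C. Samples were filtered and scintillation counted, and Ki was obtained by Cheng–Prusoff; duplicates, 3–4 experiments.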

Mus musculus = experiment: Antinociceptive activity in CD1 mouse assessed as inhibition of the writhing response at 200 ug/kg, sc and co-administered with 1 mg/kg naloxone methiodide and measured after 30 mins post dose by acetic acid-induced writhing assay; type: functional, organism-based; conditions: dose 200.0 µg/kg
Outline: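 Male CD1 mice (30–35 g) received the agonist sc in saline (10 μL/g) together with sc naloxone methiodide 1 mg/kg. At 25 min, 0.6% acetic acid was given ip, and writhes were counted over a 10 min observation period (30 min post-dose). Results were expressed as mean writhes versus saline control and agonist-alone groups; n = 6–7 mice per group; ANOVA with Tukey post hoc.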

Mu-type opioid receptor = Mu-type opioid receptor (Rattus norvegicus, UniProt P33535); experiment: Displacement of [3H]DAMGO from mu opioid receptor in rat brain membranes incubated for 45 mins by liquid scintillation counting method; type: cell membranes, Membrane; outline: as §1
[3] = target: Delta-type opioid receptor (Rattus norvegicus, UniProt P33533); experiment: Displacement of [3H][Ile5,6]deltorphin II from delta opioid receptor in rat brain membranes incubated for 45 mins by liquid scintillation counting method; type: cell membranes, Membrane; outline: as §1
[4] = target: Kappa-type opioid receptor (Cavia porcellus, UniProt P41144); experiment: Displacement of [3H]U69,593 from kappa opioid receptor in guinea-pig brain membranes incubated for 30 mins by liquid scintillation counting method; type: cell membranes, Membrane; outline: as §2
Sequence of Kappa-type opioid receptor (P41144 whole entry): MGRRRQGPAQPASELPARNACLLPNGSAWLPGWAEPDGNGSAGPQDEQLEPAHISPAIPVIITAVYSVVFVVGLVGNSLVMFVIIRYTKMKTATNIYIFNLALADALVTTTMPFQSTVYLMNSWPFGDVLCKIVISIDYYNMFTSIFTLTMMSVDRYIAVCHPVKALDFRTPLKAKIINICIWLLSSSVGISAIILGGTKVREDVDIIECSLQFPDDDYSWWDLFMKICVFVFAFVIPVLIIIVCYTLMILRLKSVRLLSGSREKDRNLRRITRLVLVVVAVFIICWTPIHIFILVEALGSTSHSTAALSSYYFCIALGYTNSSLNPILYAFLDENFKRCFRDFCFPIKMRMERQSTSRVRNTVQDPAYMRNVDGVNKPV

Sequence of Delta-type opioid receptor (Homo sapiens) (P41143 whole entry): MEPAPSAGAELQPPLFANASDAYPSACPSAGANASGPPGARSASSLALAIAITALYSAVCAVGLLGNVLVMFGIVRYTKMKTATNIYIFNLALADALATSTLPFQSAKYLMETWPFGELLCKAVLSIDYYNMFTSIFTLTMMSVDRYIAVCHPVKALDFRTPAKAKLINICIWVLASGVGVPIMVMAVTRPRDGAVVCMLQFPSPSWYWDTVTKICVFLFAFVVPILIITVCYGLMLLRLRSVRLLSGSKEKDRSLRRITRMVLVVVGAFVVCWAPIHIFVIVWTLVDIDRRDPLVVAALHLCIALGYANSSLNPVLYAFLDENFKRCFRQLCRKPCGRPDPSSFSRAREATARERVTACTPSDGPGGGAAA
Sequence of Delta-type opioid receptor (P33533 whole entry): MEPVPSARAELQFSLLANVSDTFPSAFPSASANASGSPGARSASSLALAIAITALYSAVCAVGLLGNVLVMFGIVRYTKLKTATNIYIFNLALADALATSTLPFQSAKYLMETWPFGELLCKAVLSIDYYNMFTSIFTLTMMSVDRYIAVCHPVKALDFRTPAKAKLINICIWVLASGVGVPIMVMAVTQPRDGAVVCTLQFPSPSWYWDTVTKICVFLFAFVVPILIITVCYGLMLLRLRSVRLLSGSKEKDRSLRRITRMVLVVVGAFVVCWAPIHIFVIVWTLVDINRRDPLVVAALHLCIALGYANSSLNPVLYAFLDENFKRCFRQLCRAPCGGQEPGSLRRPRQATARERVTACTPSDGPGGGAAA
Sequence of Mu-type opioid receptor (P33535 whole entry): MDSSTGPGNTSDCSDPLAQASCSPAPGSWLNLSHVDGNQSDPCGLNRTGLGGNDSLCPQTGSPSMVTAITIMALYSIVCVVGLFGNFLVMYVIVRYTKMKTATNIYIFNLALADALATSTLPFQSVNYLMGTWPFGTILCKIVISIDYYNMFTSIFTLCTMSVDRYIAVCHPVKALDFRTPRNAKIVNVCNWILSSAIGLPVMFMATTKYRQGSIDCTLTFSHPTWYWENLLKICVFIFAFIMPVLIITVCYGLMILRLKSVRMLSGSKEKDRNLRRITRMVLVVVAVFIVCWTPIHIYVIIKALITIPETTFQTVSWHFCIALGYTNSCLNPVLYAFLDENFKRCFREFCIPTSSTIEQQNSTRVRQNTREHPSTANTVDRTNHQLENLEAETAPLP

Row | SMILES | Activity [1] | Ratio Ki (Rattus norvegicus) | Ratio Ki [2] | Activity (Mus musculus) | Ki (Mu-type opioid receptor) [nM] | Ki [3] [nM] | Ki [4] [nM]
1 | CO[C@@]12CC[C@@H](NCC(=O)NCC(=O)O)[C@@H]3Oc4c(O)ccc5c4[C@@]31CCN(C)[C@@H]2C5 | Active | 1.6 | 44 | inactive |  |  | 
2 | CO[C@@]12CC[C@@H](N[C@@H](Cc3ccccc3)C(=O)O)[C@@H]3Oc4c(O)ccc5c4[C@@]31CCN(C)[C@@H]2C5 | Active | 0.4 | 59 |  | 2.58 | 1.03 | 151
3 | CO[C@@]12CC[C@@H](N[C@@H](Cc3c[nH]c4ccccc34)C(=O)O)[C@@H]3Oc4c(O)ccc5c4[C@@]31CCN(C)[C@@H]2C5 | Active | 1.8 | 13 | inactive |  |  | 
4 | CO[C@@]12CC[C@@H](N[C@@H](C)C(=O)O)[C@@H]3Oc4c(O)ccc5c4[C@@]31CCN(C)[C@@H]2C5 | Active |  |  |  |  | 7.71 | 63.7
5 | CO[C@@]12CC[C@H](N[C@@H](Cc3ccccc3)C(=O)O)[C@@H]3Oc4c(O)ccc5c4[C@@]31CCN(C)[C@@H]2C5 | Active | 3.9 | 30 |  | 0.95 |  | 28.5
